Source: article PMC6843711 (ACS Omega, 2019)

Experiments:
diabetic mice [1] = test: Blood glucose levels in diabetic mice; format: in vivo; conditions: LOQ = 20 mM
How it was run: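 Male mice (about 20 ± 2 g) were randomised into eight groups (n = 5). After an 18 h fast, diabetes was induced with a single ip alloxan dose of 50 mg/kg in 0.5 mL, and diabetic animals served as positive control. Test compound was given ip in 0.5 mL for 1 week, with saline as negative control. Cardiac blood was drawn under diethyl ether, and serum (600g, 15 min) was assayed for glucose. Triplicate; mean ± SD; Kruskal–Wallis, p < 0.05.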

[2] = DPPH free radical scavenging assay
How it was run: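 Methanolic test compound at 0.2–1.0 μg/mL was mixed with 0.004% methanolic DPPH and kept in the dark for 30 min. Absorbance was read at 517 nm. Compound solution without DPPH served as blank and DPPH alone as control. Percent inhibition was derived from absorbance with and without antioxidant. Each measurement was repeated three times.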

[3] = read-out: IC50, inhibition of CuSO4-induced oxidation of human LDL; cited from earlier work
diabetic mice [4] = test: Hematological study in vivo; conditions: ip; for Alb / Chlst / Cr / TG / UA: serum
How it was run: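 Alloxan-diabetic male mice (single 50 mg/kg ip after 18 h fast; n = 5 per group) received test compound ip for 1 week, with a saline group as control. Cardiac blood was drawn under diethyl ether into 10% EDTA for automated haematology (RBC, WBC, Hb, MCV, MCH, MCHC, PLT, RDW, HCT) and into plain tubes. Serum (600g, 15 min) was assayed for albumin, uric acid, glucose, triglyceride and cholesterol. Triplicate; mean ± SD; Kruskal–Wallis.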

| HB (diabetic mice [4]; dose 0.3 mM) [g/dL] | HCT (diabetic mice [4]; dose 0.3 mM) [%] | MCH (diabetic mice [4]; dose 0.3 mM) | MCHC (diabetic mice [4]; dose 0.3 mM) [g/dL] | MCV (diabetic mice [4]; dose 0.3 mM) [μm^3] | RBC (diabetic mice [4]; dose 0.3 mM) | RDW (diabetic mice [4]; dose 0.3 mM) [%] | WBC (diabetic mice [4]; dose 0.3 mM) | HB (diabetic mice [4]; dose 0.5 mM) [g/dL] | HCT (diabetic mice [4]; dose 0.5 mM) [%] | MCH (diabetic mice [4]; dose 0.5 mM) | MCHC (diabetic mice [4]; dose 0.5 mM) [g/dL] | MCV (diabetic mice [4]; dose 0.5 mM) [μm^3] | Compound | Mean blood glucose level (diabetic mice [1]; conc. 0.3 mM) [mM] | Mean blood glucose level (diabetic mice [1]; conc. 0.5 mM) | Inhibition percent (%), DPPH scavenging ([2]; conc. 0.2 μg mL^–1) [%] | Inhibition percent (%), DPPH scavenging ([2]; conc. 0.4 μg mL^–1) [%] | Inhibition percent (%), DPPH scavenging ([2]; conc. 0.6 μg mL^–1) [%] | Inhibition percent (%), DPPH scavenging ([2]; conc. 0.8 μg mL^–1) [%] | Inhibition percent (%), DPPH scavenging ([2]; conc. 1.0 μg mL^–1) [%] | other results |
| --- | --- | --- | --- | --- | --- | --- | --- | --- | --- | --- | --- | --- | --- | --- | --- | --- | --- | --- | --- | --- | --- |
|  |  |  |  |  |  |  |  |  |  |  |  |  | Cc1nn(-c2ccccc2)c(Cl)c1C1Nc2ccccc2C(=O)N1c1ccccc1 (stereo not drawn) [Compound 4g, 2-(5-Chloro-3-methyl-1-phenyl-1H-pyrazol-4-yl)-3-phenyl-2,3-dihydroquinazolin-4(1H)-one] | 65 ± 2 | 27 ± 1 mM | 20.71 ± 0.2 | 20.32 ± 0.2 | 20.51 ± 0.1 | 21.16 ± 0.1 | 20.62 ± 0.5 |  |
|  |  |  |  |  |  |  |  |  |  |  |  |  | Cc1nn(-c2ccccc2)c(Cl)c1C1Nc2ccccc2C(=O)N1c1ccc(O)cc1 (stereo not drawn) [Compound 4i, 2-(5-Chloro-3-methyl-1-phenyl-1H-pyrazol-4-yl)-3-(4-hydroxyphenyl)-2,3-dihydroquinazolin-4(1H)-one] | 44 ± 1 | <LOQ | 80.07 ± 0.77 | 81.18 ± 0.5 | 83.9 ± 0.1 | 85.62 ± 0.3 | 86.47 ± 0.27 |  |
|  |  |  |  |  |  |  |  |  |  |  |  |  | magnolamide |  |  |  |  |  |  |  | IC50 [3]: 9.7 µM |
| 14.5 ± 0.1 | 37.1 ± 0.1 | 15.8 ± 0.1 ρg | 44.0 ± 0.2 | 40.9 | 9.05 10^6/mm^3 | 21.8 ± 0.03 | 5.3 10^3/mm^3 | 14.2 ± 0.25 | 37.9 ± 0.1 | 15.5 ± 0.23 ρg | 41.2 ± 0.1 | 40.1 | Cc1ccc(N2C(=O)c3ccccc3NC2c2c(C)nn(-c3ccccc3)c2Cl)cc1 (stereo not drawn) [Compound 4h, 2-(5-Chloro-3-methyl-1-phenyl-1H-pyrazol-4-yl)-3-(p-tolyl)-2,3-dihydroquinazolin-4(1H)-one] | 44 ± 1 | 22 ± 1 mM | 11.42 ± 0.03 | 11.44 ± 0.02 | 11.46 ± 0.02 | 11.48 ± 0.04 | 11.50 ± 0.07 | RBC (diabetic mice [4]; dose 0.5 mM): 9.92 10^6/mm^3; RDW (diabetic mice [4]; dose 0.5 mM): 23.6 ± 0.02%; WBC (diabetic mice [4]; dose 0.5 mM): 5.6 10^3/mm^3; Alb (diabetic mice [4]; dose 0.3 mM): 2.7 ± 0.04 g/dL; Chlst (diabetic mice [4]; dose 0.3 mM): 64 ± 3.2 mg/dL; Cr (diabetic mice [4]; dose 0.3 mM): 0.41 ± 0.05 mg/dL; TG (diabetic mice [4]; dose 0.3 mM): 127 ± 1.5 mg/dL; UA (diabetic mice [4]; dose 0.3 mM): 61 ± 3 µM; Alb (diabetic mice [4]; dose 0.5 mM): 2.7 ± 0.02 g/dL; Chlst (diabetic mice [4]; dose 0.5 mM): 58 ± 6 mg/dL; Cr (diabetic mice [4]; dose 0.5 mM): 0.4 ± 0.05 mg/dL; TG (diabetic mice [4]; dose 0.5 mM): 109 ± 0.7 mg/dL; UA (diabetic mice [4]; dose 0.5 mM): 62 ± 1.5 µM |
| 8.0 ± 0.2 | 18.1 ± 0.1 | 15.8 ± 0.1 ρg | 44.0 ± 0.2 | 44.9 | 8.05 10^6/mm^3 | 12.2 ± 0.01 | 3.15 10^3/mm^3 | 10.9 ± 0.1 | 34.9 ± 0.2 | 15.8 ± 0.1 ρg | 41.2 ± 0.2 | 44.1 | Cc1ccc(N2C(=O)c3ccccc3NC2c2c(C)nn(-c3ccccc3)c2Cl)c(C)c1 (stereo not drawn) [Compound 4k, 2-(5-Chloro-3-methyl-1-phenyl-1H-pyrazol-4-yl)-3-(2,4-dimethylphenyl)-2,3-dihydroquinazolin-4(1H)-one] | 29 ± 1 |  | 67.72 ± 0.2 | 67.80 ± 0.3 | 67.87 ± 0.1 | 67.95 ± 0.2 | 68.03 ± 0.1 | RBC (diabetic mice [4]; dose 0.5 mM): 7.92 10^6/mm^3; RDW (diabetic mice [4]; dose 0.5 mM): 24.8 ± 0.01%; WBC (diabetic mice [4]; dose 0.5 mM): 2.8 10^3/mm^3; Alb (diabetic mice [4]; dose 0.3 mM): 2.8 ± 0.07 g/dL; Chlst (diabetic mice [4]; dose 0.3 mM): 64 ± 3.2 mg/dL; Cr (diabetic mice [4]; dose 0.3 mM): 0.45 ± 0.05 mg/dL; TG (diabetic mice [4]; dose 0.3 mM): 127 ± 2.5 mg/dL; UA (diabetic mice [4]; dose 0.3 mM): 66 ± 2.7 µM; Alb (diabetic mice [4]; dose 0.5 mM): 2.8 ± 0.03 g/dL; Chlst (diabetic mice [4]; dose 0.5 mM): 60 ± 6 mg/dL; Cr (diabetic mice [4]; dose 0.5 mM): 0.42 ± 0.05 mg/dL; TG (diabetic mice [4]; dose 0.5 mM): 121 ± 4 mg/dL; UA (diabetic mice [4]; dose 0.5 mM): 67 ± 3.3 µM |
| 14.8 ± 0.34 | 38.6 ± 0.1 | 15.7 ± 0.2 ρg | 38.6 ± 0.2 | 40.2 | 9.34 10^6/mm^3 | 22.5 ± 0.01 | 7.6 10^3/mm^3 | 14.8 ± 0.3 | 39.6 ± 0.08 | 15.5 ± 0.03 ρg | 38.2 ± 0.1 | 39.9 | Cc1nn(-c2ccccc2)c(Cl)c1C1Nc2ccccc2C(=O)N1c1ccc(Cl)cc1 (stereo not drawn) [Compound 4j, 2-(5-Chloro-3-methyl-1-phenyl-1H-pyrazol-4-yl)-3-(4-chlorophenyl)-2,3-dihydroquinazolin-4(1H)-one] |  |  | 79.9 ± 0.9 | 87.68 ± 0.7 | 93.58 ± 1 | 99.37 ± 0.7 | 102 ± 2 | PLT (diabetic mice [4]; dose 0.3 mM): 1350 10^3/mm^3; PLT (diabetic mice [4]; dose 0.5 mM): 1326 10^3/mm^3; RBC (diabetic mice [4]; dose 0.5 mM): 9.17 10^6/mm^3; RDW (diabetic mice [4]; dose 0.5 mM): 22.2 ± 0.02%; WBC (diabetic mice [4]; dose 0.5 mM): 8 10^3/mm^3; Alb (diabetic mice [4]; dose 0.3 mM): 2.9 ± 0.02 g/dL; Chlst (diabetic mice [4]; dose 0.3 mM): 66 ± 1.4 mg/dL; Cr (diabetic mice [4]; dose 0.3 mM): 0.41 ± 0.07 mg/dL; TG (diabetic mice [4]; dose 0.3 mM): 123 ± 3 mg/dL; UA (diabetic mice [4]; dose 0.3 mM): 65 ± 2 µM; Alb (diabetic mice [4]; dose 0.5 mM): 2.8 ± 0.01 g/dL; Chlst (diabetic mice [4]; dose 0.5 mM): 62 ± 2.8 mg/dL; Cr (diabetic mice [4]; dose 0.5 mM): 0.41 ± 0.09 mg/dL; TG (diabetic mice [4]; dose 0.5 mM): 116 ± 3 mg/dL; UA (diabetic mice [4]; dose 0.5 mM): 65 ± 2 µM |
|  |  |  |  |  |  |  |  |  |  |  |  |  | Cc1ccc(N2C(=O)c3ccccc3NC2c2c(C)nn(-c3ccccc3)c2Cl)cc1C (stereo not drawn) [Compound 4l, 2-(5-Chloro-3-methyl-1-phenyl-1H-pyrazol-4-yl)-3-(3,4-dimethylphenyl)-2,3-dihydroquinazolin-4(1H)-one] |  |  | 60.14 ± 0.1 | 60.19 ± 0.2 | 60.25 ± 0.2 | 60.30 ± 0.1 | 60.35 ± 0.2 |  |
|  |  |  |  |  |  |  |  |  |  |  |  |  | O=C1O[C@H]([C@@H](O)CO)C(O)=C1O [AA, Ascorbic Acid, reference compound] |  |  | 53.13 ± 0.7 | 61.22 ± 0.7 | 69.18 ± 1 | 88.47 ± 0.9 | 98.03 ± 2 |  |
